An excerpt weighted towards active compounds, which were near 10% of everything screened.
WT yeast gro inh – growth inhibition of WT yeast, mitochondrial fusion screen; mitochondrial fusion phenotypic screen, WT strain; inhibition, % at 10 µM; 190,000 tested, 2.1% active; in the data active = inhibition above about 58%; tested in S. cerevisiae
PMI act satM6P – activators of human phosphomannose isomerase at near-saturating mannose 6-phosphate; P34949; coupled PMI enzyme assay, resazurin fluorescence, 20 min; stronger effect = higher value; 1 = untreated enzyme, 0 = substrate-free blank; activation factor at 20 µM; 190,000 tested, 0.34% active; AID 1216;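 active = activation factor of 2 or more at 20 µM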
Target sequence (P34949 whole entry, looked up): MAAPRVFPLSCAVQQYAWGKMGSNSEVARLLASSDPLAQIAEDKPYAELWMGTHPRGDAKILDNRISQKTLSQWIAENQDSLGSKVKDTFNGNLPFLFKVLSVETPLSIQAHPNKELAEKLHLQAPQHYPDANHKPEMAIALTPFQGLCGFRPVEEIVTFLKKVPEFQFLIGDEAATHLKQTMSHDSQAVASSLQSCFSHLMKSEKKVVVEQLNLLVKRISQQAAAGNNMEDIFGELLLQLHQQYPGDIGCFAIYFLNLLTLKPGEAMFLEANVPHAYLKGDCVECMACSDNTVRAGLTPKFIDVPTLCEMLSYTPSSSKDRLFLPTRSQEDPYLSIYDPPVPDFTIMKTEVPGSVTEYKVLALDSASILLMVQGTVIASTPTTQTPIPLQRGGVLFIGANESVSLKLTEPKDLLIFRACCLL
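assay system = human phosphomannose isomerase with PGI, G6PDH, diaphorase coupling enzymes | quantity = 15 ng/mL PMI | incubation = enzyme reaction with compound 20 min at room temperature | medium = HEPES pH 7.4 buffer with MgCl2 and Tween-20 | compound dosing = one concentration, 20 µM, in 1% DMSO | measured by = Diaphorase-driven resazurin-to-resorufin fluorescence, excitation 544, emission 590 nm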
Diaph act CS – activates diaphorase or chemically reduces, flagging diaphorase assay artifacts. Diaphorase/resazurin coupled assay, resorufin fluorescence, 16 min; stronger effect = higher value; 1 = vehicle wells, 0 = NADH-free wells. activation factor at 20 µM. 190,000 tested, 0.005% active;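 active = diaphorase activity raised at least twofold by the compound at 20 µM; inactive = activation factor below 2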
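test system = bacterial diaphorase enzyme (C. kluyveri) | quantity = enzyme 0.07 U/mL final | reagent = NADH substrate 0.114 mM plus resazurin dye 0.1 mM, final | incubation = 16 min enzyme reaction, ambient temperature | buffer or medium = HEPES pH 7.4 buffer with MgCl2 and Tween 20 | signal = fluorescence of resorufin, 544 nm excitation, 590 nm emission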
L major viab – reduces viability of Leishmania major promastigotes | resazurin fluorescence viability | inhibition, % at 10 µM | 200,000 tested, 9% active | AID 1063; in the data active = inhibition above about 50%;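 note: promastigotes grown with compound for 44 hours at 28 °C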
PMI activator – phosphomannose isomerase (human) activation; P34949; 190,000 tested, 0.005% active; purified human PMI, coupled resazurin fluorescence, 20 min; stronger effect = higher value; 1 = vehicle control, 0 substrate-free wells; AID 1214; activation factor at 20 µM;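 active = activation factor of 2 or more at 20 µM, relative to plate controls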
Active calls of the source: *; . = not tested or not shown.

SMILES | WT yeast gro inh | PMI act satM6P | Diaph act CS | L major viab | PMI activator
NC(=S)N/N=C/c1ccc(-c2cc(Cl)cc(Cl)c2)o1 | 15.0 | 1.9 | 0.9 | 97.4* | 1.4
COc1cc(NC(=O)CSc2nc(C)c(C)c(C)n2)c(C)cc1[N+](=O)[O-] | 18.4 | 1.1 | 0.8 | 26.2 | 1.1
N#C/C(=C/c1ccccc1)C(=O)NCc1ccccc1 | -0.1 | 1 | 1.1 | 24.7 | 1.1
COc1ccc2[nH]c3c(NCCC4=CCCCC4)ncnc3c2c1 | 84.2* | 0.9 | 0.8 | 99.8* | 1
COc1cc(CNCc2ccccc2)cc(Cl)c1OC | -8.7 | 0.9 | 0.8 | 65.6* | 1
Cc1noc(C)c1C(=O)OCC(=O)Nc1ccccc1C(=O)NC(C)c1ccccc1 (stereo not drawn) | -8.3 | 0.9 | 0.9 | 41.2 | 0.9
COC(=O)c1ccc(COc2ccccc2/C=C(\C#N)C(=O)Nc2c(C)cccc2C)cc1 | 31.2 | 1 | 0.8 | 98.3* | 1
O=C(N/N=C/c1cc([N+](=O)[O-])ccc1O)c1cc(-c2ccccc2)nc2ccccc12 | 5.0 | 1.3 | 1 | 98.4* | 1.2
COc1ccccc1NCCC(=O)OCC(=O)NC1CCCCCC1 | 6.6 | 1 | 1 | -4.1 | 0.9
CCOc1cc(CNCC(C)C)cc(Cl)c1OCc1ccccc1 | -8.1 | 0.9 | 1 | 89.2* | 0.9
Cc1ccc(OC(=O)COc2ccccc2C)c(-n2nc3ccccc3n2)c1 | 18.5 | 1 | 0.9 | -9.7 | 0.9
O=C1CCCC2=C1C(c1ccc(O)c(O)c1)c1c(ccc3ncccc13)N2 (stereo not drawn) | -4.7 | 0.5 | 0.6 | -10.5 | 0.6
CN1CCc2c(sc(NC(=O)c3cc4cc([N+](=O)[O-])ccc4s3)c2C(N)=O)C1 | 24.9 | 1.1 | 0.9 | 100.5* | 1
C/C(CC(=O)NC1CCCC1)=N\NC(=O)Cc1csc(N)n1 | 16.5 | 1 | 1 | -2.4 | 1
COc1ccccc1COn1c(=O)c(-c2ccco2)[n+]([O-])c2ccccc21 | 5.5 | 0.9 | 0.9 | 6.0 | 1.1
Cc1cccc(-c2cc3nc4c(c(N5CCCC(O)C5)n3n2)CCC4)c1 (stereo not drawn) | 16.8 | 0.9 | 0.7 | 38.7 | 0.9
CCCCCCCCCC(=O)N/N=C/c1ccc(C)s1 | . | 0.9 | 0.8 | -5.5 | 0.8
CCC(=O)N1CCc2cc(S(=O)(=O)NCCCN(CC)Cc3ccccc3)ccc21 | 1.5 | 1 | 0.9 | 55.1* | 1
N/C(=N\OC(=O)COc1ccc2ccccc2c1Br)c1ccccn1 | 64.1* | 0.9 | 0.9 | -4.1 | 1
CSC1=NC(C)(C)C=C(/C=C/c2c(Cl)cccc2Cl)N1 | 42.1 | 0.7 | 0.9 | 58.3* | 0.9
Cc1ccc(NC(C)C(=O)N/N=C/c2ccc([N+](=O)[O-])s2)cc1 (stereo not drawn) | 5.8 | 0.8 | 0.9 | 100.3* | 0.9
CCn1cc(C(=O)N(CCC(C)C)c2c(N)n(Cc3ccccc3)c(=O)[nH]c2=O)c(=O)c2ccc(C)nc21 | -12.8 | 0.9 | 0.8 | -3.2 | 1
COC(=O)Cc1c[nH]c2cccc(OCC(O)CN(Cc3ccc([N+](=O)[O-])cc3)C(C)(C)C)c12 (stereo not drawn) | 9.5 | 1 | 0.9 | 39.5 | 0.9
O/N=C/c1cc(Br)ccc1OCc1ccc(F)cc1 | . | . | . | 99.6* | .
CC(Sc1nc2ccccc2n1C)C(=O)NC(c1ccccc1)c1ccccc1 (stereo not drawn) | 58.5* | 0.9 | 0.9 | 99.8* | 0.9
SMILES | WT yeast gro inh | PMI act satM6P | Diaph act CS | L major viab | PMI activator
CCOC(=O)CN1C(=O)C2Cc3ccccc3CN2C1=S (stereo not drawn) | 0.2 | 1.2 | 1.1 | -8.9 | 1.2
c1cnc2ccc(C(c3nnnn3C3CCCC3)N3CCN4CCCC4C3)cc2c1 (stereo not drawn) | 12.1 | 0.9 | 0.9 | 52.0* | 0.9
CC1(C)CC(=O)C2=C(C1)OC1=C(C(=O)CC(C)(C)C1)C2c1ccc(O)cc1O | 4.6 | 0.7 | 0.7 | 75.8* | 0.5
COc1ccc(C(=O)NNC(=O)CSc2nnc(-c3cccnc3)n2C)cc1 | -6.9 | 1 | 1 | -2.6 | 1
COc1ccc(-n2c(=O)c3ccccc3n(CC(=O)NC3CCCCC3)c2=O)cc1 | -1.3 | 1.1 | 1 | -1.3 | 1
FC(F)C(F)(F)C(F)(F)C(F)(F)c1cc(-c2ccccc2)n[nH]1 | 69.7* | 0.9 | 0.8 | -4.5 | 0.8
Cc1cc(C(=O)N/N=C/c2cc([N+](=O)[O-])ccc2O)c2ccccc2n1 | -2.2 | 1.2 | 0.6 | 30.7 | 0.9
Cc1ccc(C(C)C)c(OCc2ccc(C(=O)N/N=C/c3ccc(O)c(O)c3)cc2)c1 | -12.0 | 1 | 0.7 | 100.4* | 0.8
